PostGolgi ctrl – growth inhibition of yeast control strain, primary screen, counter-screen for post-Golgi transport modulator project; efflux-deficient yeast background strain, growth absorbance A615, 16 h; inhibition, % at 10 µM; 98,000 tested, 5% active; AID 738, 2007
Ecoli WT expand – growth inhibitors of wild-type E. coli, primary screen, strain BW25113, expanded library, OD600. OD600 absorbance. growth inhibition, % at 100 µM. 98,000 tested, 0.15% active;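 active = growth inhibition above about 50% at one test dose, limit read from the data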;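 note: growth measured after 20 h incubation at 37 °C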
PostGolgi yeast – phenotypic screen on post-Golgi transport, primary screen | post-Golgi transport phenotypic cell assay | inhibition, % at 10 µM | 98,000 tested, 0.9% active | AID 739, 2007;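 note: yeast cells grown in 1536-well plates; yeast grown about 18 h at 30C before absorbance read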
tolC growth inh – growth inhibitors of E. coli tolC mutant, primary screen, strain BW25113 ΔtolC::kan, 384-well. AID 573, 2007. growth inhibition, % at 10 µM (by protocol). 65,000 tested, 2.2% active. OD615;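 active = growth inhibition at or above a cutoff equal to the mean over every tested compound plus 3 SD, cut at about 60% in these data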;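 note: growth measured after 20 h incubation at 37 °C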
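Material: E. coli BW25113 ΔtolC::kan, tolC deletion mutant strain. Measure: percent growth inhibition. Schedule: 37 °C, 20 h exposure. Doses: single-point testing at 10 µM. Signal: A615 absorbance measurement. Buffer or medium: kanamycin-containing LB broth (50 µg/mL).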
PLAP act – PLAP enzyme activators, biochemical, luminescence, HTS; purified PLAP enzyme, luminescent substrate read-out; hits give high values; activation fold at 20 µM; 96,000 tested, 1.2% active; in the data active = activation fold above about 2
Target sequence (P05187 whole entry, looked up): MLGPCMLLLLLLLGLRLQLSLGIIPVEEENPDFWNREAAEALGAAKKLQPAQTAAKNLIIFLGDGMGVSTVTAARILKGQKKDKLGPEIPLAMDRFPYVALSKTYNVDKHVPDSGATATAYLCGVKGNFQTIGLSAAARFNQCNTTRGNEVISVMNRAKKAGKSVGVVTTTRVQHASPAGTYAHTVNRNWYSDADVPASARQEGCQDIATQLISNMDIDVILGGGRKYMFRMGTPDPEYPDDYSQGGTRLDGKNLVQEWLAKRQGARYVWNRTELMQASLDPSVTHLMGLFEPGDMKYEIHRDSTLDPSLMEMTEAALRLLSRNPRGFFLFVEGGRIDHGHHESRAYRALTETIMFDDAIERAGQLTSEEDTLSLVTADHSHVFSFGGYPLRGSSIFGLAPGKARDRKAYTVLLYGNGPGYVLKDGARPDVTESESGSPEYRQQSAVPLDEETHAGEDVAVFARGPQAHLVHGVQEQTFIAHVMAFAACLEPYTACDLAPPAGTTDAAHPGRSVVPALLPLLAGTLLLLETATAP
* = called active by the depositor; x = no result shown. In the library only some 7.2% were active in any assay of this set; here they are far more common. Cut-off read from the data, not from the text of the source, unless noted: active = inhibition above about 30%; inactive = the rest.

SMILES	PostGolgi ctrl	Ecoli WT expand	PostGolgi yeast	tolC growth inh	PLAP act
O=C(c1ccco1)N1CCN(C(=O)c2ccc(COc3ccc4c(c3)CCC4)o2)CC1	10.3	-5.0	5.3	x	1.2
O=C(CCc1nc(-c2ccccc2F)no1)Nc1ccc(Oc2ccccc2)cc1	34.5*	0.0	-8.5	81.2*	0.9
COc1cc(OC)cc(C(=O)N/N=C/c2ccc(OC)c(COc3ccc4ccccc4c3)c2)c1	1.5	-14.0	1.4	x	1
Cc1ccc(C(=O)NCCNc2ccc(Cl)cc2[N+](=O)[O-])o1	31.3*	23.0	2.1	x	1
Cc1ccc(OCc2n[nH]c(=S)n2C2CCCCC2)cc1	41.5*	1.0	-2.3	x	1.4
COc1cccc(/C=N/NC(=O)c2ccc(-c3ccccc3)cc2)c1O	-3.7	-17.0	9.2	x	2.1*
CCc1nc(SCC(=O)Nc2ccccc2C(=O)OC)n[nH]1	25.5	2.0	-0.1	1.7	2*
COc1ccccc1-c1cc(C(F)(F)F)nc(N2CCN(c3ccccc3)CC2)n1	2.8	-10.0	-3.1	-4.6	1.1
O=S(=O)(NCCc1ccccn1)c1ccc(F)c(F)c1	2.6	9.0	-5.5	-18.2	0.8
Cc1ccc2nc3c(cc2c1)c(NC(=O)c1ccccn1)nn3CC(C)C	2.1	-15.0	-5.5	x	2.3*
O=C(CSc1nc(C2CC2)nc2ccccc12)N1CCc2ccccc2C1	67.7*	-20.0	-6.3	x	1
NC(=S)N/N=C\c1ccc(-c2cccc(Cl)c2Cl)o1	48.5*	-18.0	8.6	x	1
COc1cccc(C(=O)/C=C/Nc2cc(C)ccc2O)c1	9.1	-7.0	9.8	11.5	2.9*
CC1(C)CC2CC(C)(CN2C(=O)COc2cccc3ccccc23)C1 (stereo not drawn)	46.5*	-15.0	-6.7	x	0.8
CCCOc1ccc2oc(=O)c3c(c2c1)CCCN3C(=O)CN1CCc2ccccc2C1	15.3	-2.0	0.5	76.7*	1.6
CCn1c(-c2ccccc2Cl)nn(CC(=O)Nc2ccccc2C)c1=S	0.6	0.0	-3.0	x	0.9
COCCN1CSC(=S)N(Cc2ccco2)C1	0.1	62.0*	8.4	17.3	1
O=C(Nc1ccc(N2CCN(C(=O)c3ccc(Cl)cc3)CC2)cc1)c1ccc(Br)o1	54.1*	-2.0	20.8	30.8	0.9
CCn1c(CSc2nc(C)cc(C)n2)nnc1SCC(=O)N1CCCc2ccccc21	7.8	2.0	21.2	4.9	1.4
Cc1cc(C)c(NC(=O)C(C)Sc2nnc(-c3ccco3)n2-c2ccccc2)c(C)c1 (stereo not drawn)	10.6	-7.0	-2.1	x	1.5
C=CCn1cnc2c(c1=O)c1nc3ccccc3nc1n2/N=C/c1cccc(OC)c1OC	x	x	x	21.0	1.9
COc1ccc(C)cc1NC(=S)NNC(=O)c1ccccc1Cl	9.6	4.0	-3.5	x	2.9*
O=C(CSc1ncn[nH]1)Nc1nc(-c2ccccc2)cs1	1.1	8.0	5.6	x	2.8*
CCN(C#N)c1nc(N(C)C)nc(N(C)C)n1	25.5	1.0	-3.7	8.6	0.9
CSc1nc(SCC(=O)NCc2ccco2)c2c3c(sc2n1)COC(C)(C)C3	27.8	-3.0	20.8	18.1	1.3
SMILES	PostGolgi ctrl	Ecoli WT expand	PostGolgi yeast	tolC growth inh	PLAP act
NS(=O)(=O)c1ccc(NC(=O)c2ccccc2C(=O)N2CCCCC2)cc1	-7.1	9.0	-4.5	-17.0	1.1
CCCSC1=C(C#N)C(c2ccc(Cl)cc2Cl)CC(=O)N1 (stereo not drawn)	36.7*	0.0	-2.1	23.9	1.1
CCCN(CCC)C(=O)CSc1nc2ccccc2c(=O)n1C1CCCC1	27.2	-13.0	3.5	77.3*	1.4
COc1ccc(CNc2nc(NCc3ccc(OC)c(OC)c3)n(C(=O)c3cccs3)n2)cc1OC	8.3	-8.0	-1.6	x	1
c1ccc(-c2nc(NCc3ccco3)c3ccccc3n2)nc1	3.8	20.0	8.2	83.3*	1.6
O=C(/C=C/c1ccc2c(c1)OCO2)Nc1nc(-c2ccccc2)cs1	21.4	-17.0	-8.2	x	0.9
COc1ccc(-c2nc3n(n2)C(c2ccccc2)C2=C(CCCC2=O)N3)cc1OC (stereo not drawn)	-7.3	3.0	4.0	9.0	1
CC1CCN(S(=O)(=O)c2ccc(NC(=O)Cn3nnc(-c4ccccc4)n3)cc2)CC1	9.9	-8.0	-4.2	17.4	1
COC(=O)c1ccccc1NC(=S)NC(=O)COc1ccccc1	2.9	-7.0	-12.7	x	1.2
COC(=O)[C@H](Cc1ccccc1)NC(=O)Nc1ccc(C)cc1	3.0	7.0	3.9	x	0.9
COc1ccccc1-n1c(SCC(=O)NC2CCCCC2)nc2c(c1=O)SCC2	5.3	5.0	3.2	11.6	0.9
CCOC(=O)c1ccc(Oc2nc(N(C)C)nc(N(C)C)n2)cc1	5.0	-11.0	1.3	x	1
O=C1CN(C(=O)c2ccc(Br)o2)C(c2ccc(F)cc2)c2cc(Cl)ccc2N1 (stereo not drawn)	30.7*	-18.0	0.2	26.5	1.2
CCCCCOC(=O)c1[nH]c2c(c1C)C(=O)C(C(=O)OC)C(C)C2 (stereo not drawn)	15.2	-11.0	-2.2	74.7*	1
CCc1cccc(Nc2cc(C)nc3ncnn23)c1	x	x	x	4.0	x
COc1ccc(C2C=C(c3ccc(Br)s3)Nc3ncnn32)cc1OC (stereo not drawn)	34.9*	-10.0	2.2	2.5	1.2
CN(C)S(=O)(=O)c1ccc(N2CCCC2)c(C(=O)NC(c2ccccc2)c2ccccc2)c1	-9.3	1.0	16.9	x	1.3
Cc1csc(NC(=O)CCC(=O)N(CC(=O)NC2CCCC2)Cc2ccco2)n1	2.2	7.0	4.8	-2.3	1.2
CCOc1cc(/C=N/n2cnnc2)ccc1OC(=O)c1cccc([N+](=O)[O-])c1	36.4*	-2.0	2.6	x	0.9
Oc1ccc(NCc2ccccc2OCc2ccccc2F)cc1	8.6	10.0	0.3	x	0.8
CCCc1nnc(NC(=O)CSc2ncn[nH]2)s1	4.7	5.0	-3.9	2.2	2.7*
Cc1ccc(C(=O)/C=C/c2c[nH]c3ccccc23)cc1	12.6	0.0	4.5	x	1
CC(=O)Oc1c(Cl)cc(Cl)cc1/C=C/c1ccc2ccccc2n1	53.9*	-12.0	-5.4	x	1
CC(C)(C)OC(=O)N1CCC[C@H]1c1nnc(SCc2ccc(Cl)cc2Cl)o1	14.7	9.0	17.8	88.7*	1.5
Cc1cccc(OCC2=NS(=O)(=O)c3ccccc3N2)c1	15.4	3.0	0.9	7.1	1.1
CCOC(=O)CCCCC(=O)c1[nH]c(=O)[nH]c1CSc1nc2ccccc2[nH]1	-9.6	5.0	-4.7	-24.3	x
CCOC(=O)c1ccc(NC(=O)NC2CC3CCC(C2)N3Cc2nnnn2C(C)(C)C)cc1 (stereo not drawn)	-1.2	2.0	6.0	7.6	1
Cc1onc(-c2ccccc2)c1C(N)=O	41.8*	1.0	3.8	1.7	0.9
Cc1cccn2c(/C=N/OCc3cccc(F)c3)c(-c3ccc(Cl)cc3)nc12	6.5	-22.0	-8.7	x	1.1

Bioassay records (PubChem BioAssay)
